Laboratory results: ChEMBL document CHEMBL1933017, “Synthesis and biological evaluation of some thiazolidinones as antimicrobial agents” (2012)
In brackets after ≈: the same amount, converted by molar mass.

What was measured:
[1] = tested on: Escherichia coli; assay: Antibacterial activity against Escherichia coli at 100 ug/disc after 24 hrs by disc diffusion method; type: functional; settings: read-out: DIZ
In short: (§1)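 Paper disc diffusion on autoclaved Mueller-Hinton agar poured 5 mm deep. Agar was swab-inoculated with 10⁵ CFU/mL suspension (0.5 McFarland). Discs 6.25 mm across were soaked in compound solution in DMSO (3.12–100 µg/mL) and plates incubated 24 h at (37 ± 1) °C. Read-out was inhibition zone (mm). DMSO control disc; ciprofloxacin or ketoconazole reference, 100 µg/disc. Mean of three independent experiments.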

[2] = tested on: Escherichia coli; assay: Antibacterial activity against Escherichia coli after 24 hrs by agar streak dilution method; type: functional
In short: (§2)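 MIC by agar streak dilution. Graded amounts of DMSO stock (100 μg/mL) were mixed into molten sterile nutrient agar and poured 4–5 mm deep. Serial concentrations spanned 3.12–100 µg/mL. Plates were inoculated with about 10⁵ CFU/mL of bacterial suspension and incubated at (37 ± 1) °C for 24 h. Each value is the mean of three independent experiments.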

[3] = tested on: Salmonella typhi; assay: Antibacterial activity against Salmonella Typhi at 100 ug/disc after 24 hrs by disc diffusion method; type: functional, Salmonella enterica subsp. enterica serovar Typhi; settings: Salmonella enterica, read-out: DIZ
In short: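 Paper disc diffusion on Mueller-Hinton agar poured 5 mm deep; 10⁵ CFU/mL suspension (0.5 McFarland) swabbed over surface. 6.25 mm filter paper discs soaked in compound in DMSO, incubated 24 h at (37 ± 1) °C; inhibition zone diameter in mm. DMSO disc as blank; ciprofloxacin 100 µg/disc as reference. Mean of three independent experiments.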

[4] = tested on: Shigella flexneri; assay: Antibacterial activity against Shigella flexneri at 100 ug/disc after 24 hrs by disc diffusion method; type: functional; settings: read-out: DIZ; in short: as §1
[5] = tested on: Pseudomonas aeruginosa; assay: Antibacterial activity against Pseudomonas aeruginosa […] after 24 hrs by agar streak dilution method; type: functional
[6] = tested on: Aspergillus fumigatus; assay: Antifungal activity against Aspergillus fumigatus after 48 hrs by agar streak dilution method; type: functional
In short: (§3)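 Fungal MIC by agar streak dilution on Sabouraud dextrose agar, poured 4–5 mm deep. Compound from a DMSO stock (100 μg/mL) was incorporated at serial concentrations of 3.12–100 µg/mL. Plates were inoculated with about 10⁵ CFU/mL of suspension and incubated at (37 ± 1) °C for 48 h. Each value is the mean of three independent experiments.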

[7] = tested on: Staphylococcus aureus; assay: Antibacterial activity against Staphylococcus aureus at 100 ug/disc after 24 hrs by disc diffusion method; type: functional; settings: read-out: DIZ; in short: as §1
[8] = tested on: Staphylococcus aureus; assay: Antibacterial activity against Staphylococcus aureus after 24 hrs by agar streak dilution method; type: functional; in short: as §2
[9] = tested on: Pseudomonas aeruginosa; assay: Antibacterial activity against Pseudomonas aeruginosa at 100 ug/disc after 24 hrs by disc diffusion method; type: functional; settings: read-out: DIZ; in short: as §1
[10] = tested on: Aspergillus fumigatus; assay: Antifungal activity against Aspergillus fumigatus at 100 ug/disc after 24 hrs by disc diffusion method; type: functional; settings: read-out: DIZ; in short: as §1
[11] = tested on: Candida albicans; assay: Antifungal activity against Candida albicans at 100 ug/disc after 24 hrs by disc diffusion method; type: functional; settings: read-out: DIZ; in short: as §1
[12] = tested on: Bacillus cereus; assay: Antibacterial activity against Bacillus cereus at 100 ug/disc after 24 hrs by disc diffusion method; type: functional; settings: read-out: DIZ; in short: as §1
[13] = tested on: Klebsiella pneumoniae; assay: Antibacterial activity against Klebsiella pneumoniae at 100 ug/disc after 24 hrs by disc diffusion method; type: functional; settings: read-out: DIZ; in short: as §1
[14] = tested on: Aspergillus clavatus; assay: Antifungal activity against Aspergillus clavatus after 48 hrs by agar streak dilution method; type: functional; in short: as §3
[15] = tested on: Aspergillus niger; assay: Antifungal activity against Aspergillus niger at 100 ug/disc after 24 hrs by disc diffusion method; type: functional; settings: read-out: DIZ; in short: as §1
[16] = tested on: Shigella flexneri; assay: Antibacterial activity against Shigella flexneri after 24 hrs by agar streak dilution method; type: functional; in short: as §2
[17] = tested on: Bacillus cereus; assay: Antibacterial activity against Bacillus cereus after 24 hrs by agar streak dilution method; type: functional; in short: as §2
[18] = tested on: Proteus vulgaris; assay: Antibacterial activity against Proteus vulgaris at 100 ug/disc after 24 hrs by disc diffusion method; type: functional; settings: read-out: DIZ; in short: as §1
[19] = tested on: Klebsiella pneumoniae; assay: Antibacterial activity against Klebsiella pneumoniae […] after 24 hrs by agar streak dilution method; type: functional
[20] = tested on: Aspergillus niger; assay: Antifungal activity against Aspergillus niger after 48 hrs by agar streak dilution method; type: functional; in short: as §3
[21] = tested on: Candida albicans; assay: Antifungal activity against Candida albicans after 48 hrs by agar streak dilution method; type: functional; in short: as §3
[22] = tested on: Aspergillus clavatus; assay: Antifungal activity against Aspergillus clavatus at 100 ug/disc after 24 hrs by disc diffusion method; type: functional; settings: read-out: DIZ; in short: as §1
[23] = tested on: Proteus vulgaris; assay: Antibacterial activity against Proteus vulgaris after 24 hrs by agar streak dilution method; type: functional; in short: as §2
[24] = tested on: Salmonella typhi; assay: Antibacterial activity against Salmonella Typhi after 24 hrs by agar streak dilution method; type: functional, Salmonella enterica subsp. enterica serovar Typhi; settings: Salmonella enterica
In short: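 Agar streak dilution: DMSO stock (100 µg/mL) graded into molten sterile nutrient agar, poured 4–5 mm deep and solidified. Plates carry serial dilutions spanning 3.12–100 µg/mL. Applied ~10⁵ CFU/mL suspension, then incubated 24 h at (37 ± 1) °C. MIC read as the lowest inhibitory concentration; each value is the mean of three independent experiments.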

CCN1CCN(CC2SC(c3ccccc3Br)N(c3ccc(Nc4nc(Oc5cc(=O)n(C)c6ccccc56)nc(N(C)C)n4)cc3)C2=O)CC1 (configuration not stated)
zone of inhibition at 100 µg/disc [1]: < 10 mm | MIC [2]: 100 µg/mL (≈ 130 µM) | zone of inhibition at 100 µg/disc [3]: 12 mm | zone of inhibition at 100 µg/disc [4]: 11 mm | MIC [5]: 100 µg/mL (≈ 130 µM) | MIC [6]: 100 µg/mL (≈ 130 µM) | zone of inhibition at 100 µg/disc [7]: < 10 mm | MIC [8]: 100 µg/mL (≈ 130 µM) | zone of inhibition at 100 µg/disc [9]: 14 mm | zone of inhibition at 100 µg/disc [10]: < 10 mm | zone of inhibition at 100 µg/disc [11]: < 10 mm | zone of inhibition at 100 µg/disc [12]: 13 mm | zone of inhibition at 100 µg/disc [13]: 12 mm | MIC [14]: 100 µg/mL (≈ 130 µM) | zone of inhibition at 100 µg/disc [15]: < 10 mm | MIC [16]: 100 µg/mL (≈ 130 µM) | MIC [17]: 100 µg/mL (≈ 130 µM) | zone of inhibition at 100 µg/disc [18]: 15 mm | MIC [19]: 100 µg/mL (≈ 130 µM) | MIC [20]: 100 µg/mL (≈ 130 µM) | MIC [21]: 100 µg/mL (≈ 130 µM) | zone of inhibition at 100 µg/disc [22]: 13 mm | MIC [23]: 100 µg/mL (≈ 130 µM) | MIC [24]: 100 µg/mL (≈ 130 µM)

CCN1CCN(CC2SC(c3ccccc3C(=O)O)N(c3ccc(Nc4nc(Oc5cc(=O)n(C)c6ccccc56)nc(N(C)C)n4)cc3)C2=O)CC1 (configuration not stated)
zone of inhibition at 100 µg/disc [1]: 18 mm | MIC [2]: 50 µg/mL (≈ 67.9 µM) | zone of inhibition at 100 µg/disc [3]: 13 mm | zone of inhibition at 100 µg/disc [4]: 15 mm | MIC [5]: 100 µg/mL (≈ 136 µM) | MIC [6]: 100 µg/mL (≈ 136 µM) | zone of inhibition at 100 µg/disc [7]: 21 mm | MIC [8]: 100 µg/mL (≈ 136 µM) | zone of inhibition at 100 µg/disc [9]: 13 mm | zone of inhibition at 100 µg/disc [10]: 11 mm | zone of inhibition at 100 µg/disc [11]: 17 mm | zone of inhibition at 100 µg/disc [12]: 21 mm | zone of inhibition at 100 µg/disc [13]: 16 mm | MIC [14]: 100 µg/mL (≈ 136 µM) | zone of inhibition at 100 µg/disc [15]: 15 mm | MIC [16]: 100 µg/mL (≈ 136 µM) | MIC [17]: 50 µg/mL (≈ 67.9 µM) | zone of inhibition at 100 µg/disc [18]: 12 mm | MIC [19]: 50 µg/mL (≈ 67.9 µM) | MIC [20]: 100 µg/mL (≈ 136 µM) | MIC [21]: 100 µg/mL (≈ 136 µM) | zone of inhibition at 100 µg/disc [22]: 17 mm | MIC [23]: 100 µg/mL (≈ 136 µM) | MIC [24]: 100 µg/mL (≈ 136 µM)

CCN1CCN(CC2SC(c3ccc(Cl)c(Cl)c3)N(c3ccc(Nc4nc(Oc5cc(=O)n(C)c6ccccc56)nc(N(C)C)n4)cc3)C2=O)CC1 (configuration not stated)
zone of inhibition at 100 µg/disc [1]: 17 mm | MIC [2]: 25 µg/mL (≈ 32.9 µM) | zone of inhibition at 100 µg/disc [3]: 12 mm | zone of inhibition at 100 µg/disc [4]: 22 mm | MIC [5]: 25 µg/mL (≈ 32.9 µM) | MIC [6]: 50 µg/mL (≈ 65.7 µM) | zone of inhibition at 100 µg/disc [7]: 15 mm | MIC [8]: 25 µg/mL (≈ 32.9 µM) | zone of inhibition at 100 µg/disc [9]: 23 mm | zone of inhibition at 100 µg/disc [10]: 16 mm | zone of inhibition at 100 µg/disc [11]: 23 mm | zone of inhibition at 100 µg/disc [12]: 17 mm | zone of inhibition at 100 µg/disc [13]: 19 mm | MIC [14]: 50 µg/mL (≈ 65.7 µM) | zone of inhibition at 100 µg/disc [15]: 21 mm | MIC [16]: 12.5 µg/mL (≈ 16.4 µM) | MIC [17]: 12.5 µg/mL (≈ 16.4 µM) | zone of inhibition at 100 µg/disc [18]: 19 mm | MIC [19]: 12.5 µg/mL (≈ 16.4 µM) | MIC [20]: 25 µg/mL (≈ 32.9 µM) | MIC [21]: 25 µg/mL (≈ 32.9 µM) | zone of inhibition at 100 µg/disc [22]: 19 mm | MIC [23]: 25 µg/mL (≈ 32.9 µM) | MIC [24]: 50 µg/mL (≈ 65.7 µM)
